Reference: ChEMBL document CHEMBL3868616, “Synthesis and biological evaluation of hesperetin derivatives as agents inducing apoptosis” (2017)
Activity calls are given as the source filed them. The calls are words filed in the database; no cut-off is given here.

Experiments:
[1] = Anticlonogenic activity in human HCT116 cells after 6 days by crystal violet staining based assay; assay type: functional; conditions: HCT-116, 144 h
In short: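 HCT116 colon cancer cells, long-term clonogenic survival assay. Compound exposure for six days at 0, 5, 10 and 20 µM (results section also lists 40 µM). Colonies stained with 0.1% crystal violet and quantified by densitometry. GI50 computed from the concentration–response data.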

[2] = Cytotoxicity against human HCT116 cells assessed as decrease in cell viability at 80 uM after 24 hrs by CCK-8 assay; assay type: functional, HCT-116
In short: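 HCT116 cells seeded at 5 × 10^3 per well and treated 24 h at 10, 20, 40, 80 and 100 µM. Viability read with CCK-8 as absorbance at 450 nm. Compared with vehicle by one-way ANOVA followed by Sidak's multiple comparisons test.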

HCT-116 [3] = assay: Induction of apoptosis in human HCT116 cells assessed as viable cells at 50 uM after 24 hrs by FITC-annexin V/propidium iodide staining based fluorescence assay (reference value: 90%); assay type: functional; conditions: HCT-116, 24 h, read-out: Activity
HCT-116 [4] = assay: Induction of apoptosis in human HCT116 cells assessed as early apoptotic cells at 50 uM after 24 hrs by FITC-annexin V/propidium iodide staining based fluorescence assay (reference value: 6%); assay type: functional
HCT-116 [5] = assay: Induction of apoptosis in human HCT116 cells assessed as late apoptotic cells at 50 uM after 24 hrs by FITC-annexin V/propidium iodide staining based fluorescence assay (reference value: 3%); assay type: functional
HCT-116 [6] = assay: Induction of apoptosis in human HCT116 cells assessed as necrotic cells at 50 uM after 24 hrs by FITC-annexin V/propidium iodide staining based fluorescence assay (reference value: 2%); assay type: functional
HCT-116 [7] = assay: Induction of apoptosis in human HCT116 cells assessed as increase in caspase-9 cleavage at 50 uM by immuno blot analysis; assay type: functional, cell-based; conditions: TDE = time-dependent effect
In short: (§1)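 HCT116 cells exposed to 50 µM for 0, 12 and 24 h. Total cell lysates immunoblotted with antibodies against cleaved caspase-9, cleaved caspase-3 and PARP.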

HCT-116 [8] = assay: Induction of apoptosis in human HCT116 cells assessed as increase in caspase-3 cleavage at 50 uM by immuno blot analysis; assay type: functional, cell-based; conditions: TDE = time-dependent effect; in short: as §1
HCT-116 [9] = assay: Induction of apoptosis in human HCT116 cells assessed as increase in PARP cleavage at 50 uM measured up to 24 hrs by immuno blot analysis; assay type: functional, cell-based; in short: as §1
[10] = molecular target: Mitogen-activated protein kinase 8 (Homo sapiens) (UniProt P45983); assay: Increase in JNK1 phosphorylation at Thr183/Tyr185 residues in human HCT116 cells at 50 to 200 uM measured up to 1 hr by Western blot analysis; assay type: cell-based; conditions: HCT-116
Chain of Mitogen-activated protein kinase 8 (Homo sapiens) (P45983 whole entry): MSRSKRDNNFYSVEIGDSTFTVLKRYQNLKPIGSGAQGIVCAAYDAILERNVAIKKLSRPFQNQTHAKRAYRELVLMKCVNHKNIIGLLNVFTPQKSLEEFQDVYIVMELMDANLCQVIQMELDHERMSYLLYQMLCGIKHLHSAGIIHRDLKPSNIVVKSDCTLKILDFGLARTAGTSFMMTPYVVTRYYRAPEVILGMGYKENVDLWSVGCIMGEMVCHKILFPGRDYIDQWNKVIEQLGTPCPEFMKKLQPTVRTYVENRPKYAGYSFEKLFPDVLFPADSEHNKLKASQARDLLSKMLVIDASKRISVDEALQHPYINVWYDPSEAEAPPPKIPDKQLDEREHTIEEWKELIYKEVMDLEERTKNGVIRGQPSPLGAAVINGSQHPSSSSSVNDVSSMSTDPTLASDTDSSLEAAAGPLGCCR
In short: (§2)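 HCT116 cells exposed to 0, 50, 100 or 200 µM for 1 and 12 h. Whole-cell lysates immunoblotted with an antibody specific for phospho-JNK1/2 (Thr183/Tyr185), with GAPDH as the internal loading control.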

[11] = molecular target: Mitogen-activated protein kinase 9 (Homo sapiens) (UniProt P45984); assay: Increase in JNK2 phosphorylation at Thr183/Tyr185 residues in human HCT116 cells at 50 to 200 uM measured up to 1 hr by Western blot analysis; assay type: cell-based; conditions: HCT-116; in short: as §2
Chain of Mitogen-activated protein kinase 9 (Homo sapiens) (P45984 whole entry, looked up): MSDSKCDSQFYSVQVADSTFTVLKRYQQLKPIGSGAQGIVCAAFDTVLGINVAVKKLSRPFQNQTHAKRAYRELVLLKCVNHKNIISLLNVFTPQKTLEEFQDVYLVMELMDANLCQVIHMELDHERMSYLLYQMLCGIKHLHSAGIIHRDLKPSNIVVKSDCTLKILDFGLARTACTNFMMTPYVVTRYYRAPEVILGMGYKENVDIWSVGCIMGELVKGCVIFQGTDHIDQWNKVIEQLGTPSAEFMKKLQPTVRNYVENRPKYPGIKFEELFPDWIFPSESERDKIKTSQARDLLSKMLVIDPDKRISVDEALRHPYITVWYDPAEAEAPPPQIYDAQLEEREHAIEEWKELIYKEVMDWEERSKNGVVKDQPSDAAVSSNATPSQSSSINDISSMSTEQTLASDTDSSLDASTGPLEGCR

[12] = molecular target: Mitogen-activated protein kinase 8 (Homo sapiens) (UniProt P45983); assay: Increase in JNK1 phosphorylation at Thr183/Tyr185 residues in human HCT116 cells at 50 to 200 uM measured up to 12 hrs by Western blot analysis; assay type: cell-based; conditions: HCT-116; in short: as §2
[13] = molecular target: Mitogen-activated protein kinase 9 (Homo sapiens) (UniProt P45984); assay: Increase in JNK2 phosphorylation at Thr183/Tyr185 residues in human HCT116 cells at 50 to 200 uM measured up to 12 hrs by Western blot analysis; assay type: cell-based; conditions: HCT-116; in short: as §2
[14] = molecular target: Mitogen-activated protein kinase 8 (Homo sapiens) (UniProt P45983); assay: Increase in JNK1 phosphorylation at Thr183/Tyr185 residues in human HCT116 cells at 50 to 200 uM after 12 hrs by Western blot analysis; assay type: cell-based; conditions: HCT-116; in short: as §2
[15] = molecular target: Mitogen-activated protein kinase 9 (Homo sapiens) (UniProt P45984); assay: Increase in JNK2 phosphorylation at Thr183/Tyr185 residues in human HCT116 cells at 50 to 200 uM after 12 hrs by Western blot analysis; assay type: cell-based; conditions: HCT-116; in short: as §2

With `COc1ccc([C@@H]2CC(=O)c3c(O)cc(OC(=O)c4ccccc4)cc3O2)cc1OC(=O)c1ccccc1` the GI50 [1] was 46 µM.
In the case of `COc1ccc([C@@H]2CC(=O)c3c(O)cc(OC(=O)C(C)(C)C)cc3O2)cc1O`, the GI50 [1] is reported as 31.5 µM.
`COc1ccc([C@@H]2CC(=O)c3c(O)cc(OC(=O)c4ccccc4C)cc3O2)cc1O` showed a GI50 [1] of 22.9 µM.
In the case of `CCCC(=O)Oc1cc(O)c2c(c1)O[C@H](c1ccc(OC)c(O)c1)CC2=O`, the GI50 [1] is reported as 12 µM, the Activity [2] is reported as 50% and the viability at 50 µM (HCT-116 [3]) is reported as 55%. The Activity (HCT-116 [4]) was 39%, the Activity (HCT-116 [5]) was 5% and the Activity (HCT-116 [6]) was 0%. For the same molecule, the Activity (HCT-116 [7]) was “Tde”, the Activity (HCT-116 [8]) was “Tde” and the Activity (HCT-116 [9]) was “Active”. The Activity [10] was “Active”, the Activity [11] was “Active” and the Activity [12] was “Active”. The Activity [13] was “Active”.
In the case of `COc1ccc([C@@H]2CC(=O)c3c(O)cc(OC(=O)c4ccc(C)cc4)cc3O2)cc1OC(=O)c1ccc(C)cc1`, the GI50 [1] is reported as 71.7 µM.
Work on `COc1ccc([C@@H]2CC(=O)c3c(O)cc(OC(=O)Cc4ccccc4)cc3O2)cc1OC(=O)Cc1ccccc1` yielded a GI50 [1] of 63.9 µM.
Molecule `C/C=C/C(=O)Oc1cc(O)c2c(c1)O[C@H](c1ccc(OC)c(O)c1)CC2=O` has a GI50 [1] of 16.9 µM.
With `COc1ccc([C@@H]2CC(=O)c3c(O)cc(OC(=O)c4ccccc4C)cc3O2)cc1OC(=O)c1ccccc1C` the GI50 [1] was 48.7 µM.
Work on `COc1ccc([C@@H]2CC(=O)c3c(O)cc(OC(=O)c4ccccc4)cc3O2)cc1O` yielded a GI50 [1] of 16.5 µM.
For `COc1ccc(C(=O)Oc2cc(O)c3c(c2)O[C@H](c2ccc(OC)c(OC(=O)c4ccc(OC)cc4)c2)CC3=O)cc1`, the GI50 [1] was 35.7 µM.
Molecule `COc1ccc([C@@H]2CC(=O)c3c(O)cc(O)cc3O2)cc1O` [HESPERETIN] has a GI50 [1] of 36.1 µM, an Activity [2] of 15% and a viability at 50 µM (HCT-116 [3]) of 88%. For the same molecule, the Activity (HCT-116 [4]) was 9%, the Activity (HCT-116 [5]) was 2% and the Activity (HCT-116 [6]) was 0%. The Activity [14] was “Active” and the Activity [15] was “Active”.
With `COc1ccc([C@@H]2CC(=O)c3c(O)cc(OC(=O)/C=C/c4ccccc4)cc3O2)cc1OC(=O)/C=C/c1ccccc1` the GI50 [1] was 21 µM.
In the case of `CCCC(=O)Oc1cc(O)c2c(c1)O[C@H](c1ccc(OC)c(OC(=O)CCC)c1)CC2=O`, the GI50 [1] is reported as 13.2 µM.
